Laboratory results taken from ChEMBL document CHEMBL1147969, “Synthesis of some novel heterocyclic compounds derived from diflunisal hydrazide as potential anti-infective and anti-inflammatory agents” (2007).
In brackets after ≈: the same amount, converted by molar mass. Activity calls are given as the source filed them.

What was measured:
Proteus vulgaris [1] = experiment: Antimicrobial activity against Proteus vulgaris A161 […]; assay type: functional
How it was run: (§1)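 For broth microdilution, inocula came from 12 h broth cultures adjusted to 0.5 McFarland. Test agents in 10% DMSO were serially diluted twofold (7.8–500) in nutrient broth. Wells were shaken 20 s at 300 rpm and incubated 24 h. Clear wells were plated on nutrient agar to check growth. MIC was the lowest concentration inhibiting growth. Each compound was screened twice per organism.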

Mus musculus [2] = experiment: Antiinflammatory activity against BALB/c mouse assessed as inhibition of carrageenan-induced paw edema at 50 mg/kg, po after 4 hrs; assay type: functional
How it was run: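 Mice were fasted on the last day (water only) and dosed by gavage at 50 mg/kg, suspended in 0.5% methyl cellulose; controls got vehicle, six mice per group. After 60 min, 0.5 mg/mL carrageenan in saline was injected subplantar into the right hind paw, with saline in the left. The right–left thickness difference was read by microcaliper at 4 h. % inhibition = (n−n0)/n×100 versus control.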

Proteus vulgaris [3] = experiment: Antimicrobial activity against Proteus vulgaris KUKEM1329 by disk diffusion method at 300 ug/disc; assay type: functional; how it was run: as §1
Sindbis virus [4] = experiment: Antiviral activity against Sindbis virus-induced cytopathogenicity at 16 ug/mL; assay type: functional, organism-based
Mus musculus [5] = experiment: Antinociceptive activity against mouse assessed as paw withdrawal latency at 50 mg/kg, po after 60 mins by hot plate test; assay type: functional
How it was run: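 Hot plate was set at 55 °C. Latency to jumping or hind-paw licking was recorded before and 60 min after oral dosing at 50 mg/kg, or vehicle, with a 30 s cutoff. Groups had at least eight mice each. Testing was done between 2:00 and 4:00 pm.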

Streptococcus pyogenes [6] = experiment: Antimicrobial activity against Streptococcus pyogenes KUKEM676 by disk diffusion method at 300 ug/disc; assay type: functional
How it was run: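 Mueller-Hinton agar was spread with 10^8 CFU/mL bacteria. 6 mm discs held 300 per disc of test agent, with DMSO discs as negative controls. Plates were incubated 24 h, at 37 °C for clinical strains or 27 °C for plant-associated strains. Zone of inhibition diameter in mm was measured. Each assay was repeated twice.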

Enterococcus faecalis = experiment: Antimicrobial activity against Enterococcus faecalis ATCC […] by microwell dilution method; assay type: functional; how it was run: as §1
Trichophyton benhamiae [7] = experiment: Antifungal activity against Trichophyton mentagrophytes at 300 ug/disc after 72 hrs by disk diffusion method; assay type: functional, Arthroderma benhamiae
How it was run: (§2)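 Disc diffusion was run on potato dextrose agar seeded with 10^4 spore/mL. 6 mm discs each carried 300 per disc of test agent. DMSO-impregnated discs served as negative controls. Plates were incubated 72 h, at 27 °C for plant-associated isolates or 37 °C for clinical isolates. The read-out was inhibition zone diameter in mm. Each assay was repeated twice.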

Streptococcus pyogenes [8] = experiment: Antimicrobial activity against Streptococcus pyogenes ATCC 176 by microwell dilution method; assay type: functional; how it was run: as §1
Aspergillus flavus [9] = experiment: Antifungal activity against Aspergillus flavus after 72 hrs by agar dilution method; assay type: functional
How it was run: (§3)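 Fungal isolates were screened on agar dilution plates. Test agents in 10% DMSO were mixed into potato dextrose agar containing 0.5% v/v Tween 20, over a range of 7.8–500. Plates were spot-inoculated with 10^4 spore/mL and held 72 h, at 27 °C for plant isolates or 37 °C for clinical isolates. MIC was the lowest concentration with no growth. Each test was repeated at least twice.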

Streptococcus pyogenes [10] = experiment: Antimicrobial activity against Streptococcus pyogenes KUKEM676 by microwell dilution method; assay type: functional; how it was run: as §1
Escherichia coli = experiment: Antimicrobial activity against Escherichia coli A1 by microwell dilution method; assay type: functional; how it was run: as §1
Aspergillus flavus [11] = experiment: Antifungal activity against Aspergillus flavus at 300 ug/disc after 72 hrs by disk diffusion method; assay type: functional; how it was run: as §2
Aspergillus versicolor [12] = experiment: Antifungal activity against Aspergillus variecolor after 72 hrs by agar dilution method; assay type: functional; how it was run: as §3
Aspergillus versicolor [13] = experiment: Antifungal activity against Aspergillus variecolor at 300 ug/disc after 72 hrs by disk diffusion method; assay type: functional; how it was run: as §2
Trichophyton benhamiae [14] = experiment: Antifungal activity against Trichophyton mentagrophytes after 72 hrs by agar dilution method; assay type: functional, Arthroderma benhamiae; how it was run: as §3
Coxsackievirus B4 = experiment: Antiviral activity against Coxsackie virus B4-induced cytopathogenicity at 16 ug/mL; assay type: functional, organism-based
Sindbis virus [15] = experiment: Antiviral activity against Sindbis virus-induced cytopathogenicity at 9.6 ug/mL; assay type: functional, organism-based
Punta Toro virus = experiment: Antiviral activity against Punta Toro virus-induced cytopathogenicity at 16 ug/mL; assay type: functional, organism-based
Human alphaherpesvirus 1 [16] = experiment: Antiviral activity against TK positive HSV1 KOS-induced cytopathogenicity at 16 ug/mL; assay type: functional, organism-based
Human alphaherpesvirus 1 [17] = experiment: Antiviral activity against acyclovir resistant TK positive HSV1 KOS-induced cytopathogenicity at 16 ug/mL; assay type: functional, organism-based
Trichophyton rubrum = experiment: Antifungal activity against Trichophyton rubrum at 300 ug/disc after 72 hrs by disk diffusion method; assay type: functional; how it was run: as §2

In the case of `Oc1ccc(-c2ccc(F)cc2F)cc1-c1n[nH]c(=S)n1C1CCCCC1`, the “inhibition zone (IZ)” value (Proteus vulgaris [1]) is reported as 10 mm, the inhibition in vivo at 50 mg/kg (Mus musculus [2]) is reported as 64.4% and the “inhibition zone (IZ)” value (Proteus vulgaris [3]) is reported as 12 mm. For the same compound, the Activity (Sindbis virus [4]) was “Active” and the Paw withdrawal latency (Mus musculus [5]) was 13.2 s.
`COc1ccc(Nc2nnc(-c3cc(-c4ccc(F)cc4F)ccc3O)s2)cc1` gave an inhibition in vivo at 50 mg/kg (Mus musculus [2]) of 55.3% and a Paw withdrawal latency (Mus musculus [5]) of 19.2 s.
For `Oc1ccc(-c2ccc(F)cc2F)cc1-c1nnc(Nc2ccccc2)o1`, the inhibition in vivo at 50 mg/kg (Mus musculus [2]) was 39.5% and the Paw withdrawal latency (Mus musculus [5]) was 12 s.
Work on `CO/N=C(\C(=O)N[C@@H]1C(=O)N2C(C(=O)[O-])=C(C[N+]3(C)CCCC3)CS[C@H]12)c1csc(N)n1` [CEFEPIME] yielded an MIC (Streptococcus pyogenes [6]) of 31.2 µg/mL (≈ 65 µM).
`CCNc1nnc(-c2cc(-c3ccc(F)cc3F)ccc2O)s1` gave an inhibition in vivo at 50 mg/kg (Mus musculus [2]) of 50.2% and a Paw withdrawal latency (Mus musculus [5]) of 13.5 s.
In the case of `C=CCn1c(-c2cc(-c3ccc(F)cc3F)ccc2O)n[nH]c1=S`, the “inhibition zone (IZ)” value (Enterococcus faecalis) is reported as 10 mm, the “inhibition zone (IZ)” value (Proteus vulgaris [1]) is reported as 10 mm and the MIC (Trichophyton benhamiae [7]) is reported as 31.2 µg/mL (≈ 90.5 µM). The “inhibition zone (IZ)” value (Streptococcus pyogenes [8]) was 12 mm, the inhibition in vivo at 50 mg/kg (Mus musculus [2]) was 73% and the “inhibition zone (IZ)” value (Proteus vulgaris [3]) was 9 mm. For the same compound, the “inhibition zone (IZ)” value (Aspergillus flavus [9]) was 14 mm, the “inhibition zone (IZ)” value (Streptococcus pyogenes [10]) was 14 mm and the “inhibition zone (IZ)” value (Escherichia coli) was 12 mm. For the same compound, the MIC (Aspergillus flavus [11]) was 31.2 µg/mL (≈ 90.5 µM), the “inhibition zone (IZ)” value (Aspergillus versicolor [12]) was 10 mm and the Paw withdrawal latency (Mus musculus [5]) was 16.8 s. For the same compound, the MIC (Aspergillus versicolor [13]) was 62.5 µg/mL (≈ 181 µM), the “inhibition zone (IZ)” value (Trichophyton benhamiae [14]) was 14 mm and the MIC (Streptococcus pyogenes [6]) was 62.2 µg/mL (≈ 180 µM).
In the case of `Cc1ccc(Nc2nnc(-c3cc(-c4ccc(F)cc4F)ccc3O)o2)cc1`, the inhibition in vivo at 50 mg/kg (Mus musculus [2]) is reported as 33.8% and the Paw withdrawal latency (Mus musculus [5]) is reported as 11.1 s.
For `Oc1ccc(-c2ccc(F)cc2F)cc1-c1nnc(Nc2ccccc2)s1`, the “inhibition zone (IZ)” value (Proteus vulgaris [1]) was 14 mm, the “inhibition zone (IZ)” value (Streptococcus pyogenes [8]) was 18 mm and the inhibition in vivo at 50 mg/kg (Mus musculus [2]) was 43%. For the same compound, the “inhibition zone (IZ)” value (Proteus vulgaris [3]) was 16 mm, the “inhibition zone (IZ)” value (Escherichia coli) was 16 mm and the Paw withdrawal latency (Mus musculus [5]) was 16.5 s.
In the case of `CNc1nnc(-c2cc(-c3ccc(F)cc3F)ccc2O)s1`, the inhibition in vivo at 50 mg/kg (Mus musculus [2]) is reported as 45.4%, the Activity (Coxsackievirus B4) is reported as “Active” and the Activity (Sindbis virus [4]) is reported as “Active”. The Activity (Sindbis virus [15]) was “Active”, the Activity (Punta Toro virus) was “Active” and the Activity (Human alphaherpesvirus 1 [16]) was “Active”. For the same compound, the Paw withdrawal latency (Mus musculus [5]) was 13.5 s and the Activity (Human alphaherpesvirus 1 [17]) was “Active”.
`CNc1nnc(-c2cc(-c3ccc(F)cc3F)ccc2O)o1` was tested, and the inhibition in vivo at 50 mg/kg (Mus musculus [2]) was 41.4% and the Paw withdrawal latency (Mus musculus [5]) was 10.9 s.
For `Cc1ccc(Nc2nnc(-c3cc(-c4ccc(F)cc4F)ccc3O)s2)cc1`, the inhibition in vivo at 50 mg/kg (Mus musculus [2]) was 43.5% and the Paw withdrawal latency (Mus musculus [5]) was 14.5 s.
In the case of `C=CCNc1nnc(-c2cc(-c3ccc(F)cc3F)ccc2O)s1`, the inhibition in vivo at 50 mg/kg (Mus musculus [2]) is reported as 57.2%, the Activity (Coxsackievirus B4) is reported as “Active” and the Activity (Sindbis virus [4]) is reported as “Active”. For the same compound, the Activity (Punta Toro virus) was “Active”, the Activity (Human alphaherpesvirus 1 [16]) was “Active” and the Paw withdrawal latency (Mus musculus [5]) was 13.9 s. For the same compound, the Activity (Human alphaherpesvirus 1 [17]) was “Active”.
In the case of `CCN[C@@H]1C[C@H](N)[C@@H](O[C@H]2OC(CN)=CC[C@H]2N)[C@H](O)[C@H]1O[C@H]1OC[C@](C)(O)[C@H](NC)[C@H]1O` [NETILMICIN], the MIC (Trichophyton benhamiae [7]) is reported as 31.2 µg/mL (≈ 65.7 µM), the MIC (Aspergillus flavus [11]) is reported as 15.6 µg/mL (≈ 32.8 µM) and the MIC (Trichophyton rubrum) is reported as 15.6 µg/mL (≈ 32.8 µM). For the same compound, the MIC (Aspergillus versicolor [13]) was 62.5 µg/mL (≈ 131 µM).
